# Results reported in ChEMBL document CHEMBL5335771, “Thioxanthenone-based derivatives as multitarget therapeutic leads for Alzheimer's disease” (Eur J Med Chem, 2023).
# Activity calls are given as the source filed them. The calls are words filed in the database; no cut-off is given here.
# Experiments:
# [1] = test system: SH-SY5Y; experiment: Neuroprotective activity against okadaic acid-induced cytotoxicity in human SH-SY5Y cells assessed as increase in cell viability at 0.1 to 10 uM incubated for 24 hrs by MTT assay; type: functional, cell-based; conditions: dose 0.1-10 µM
# Method in brief: (§1)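 SH-SY5Y cells grown in DMEM with 10% FBS and plated at 4.5×10^4 cells/well. Incubated 24 h at 37 °C, 5% CO2 with compound (0.1–50 μM) plus okadaic acid 100 nM. Viability by MTT, expressed as % of untreated cells; estradiol and PD38 as positive controls. Mean ± SD of three independent experiments; ANOVA with Dunnett's test.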
# [2] = Cytotoxicity against mouse brain Primary embryonic cortical cell assessed as cell death at 30 uM incubated for 2 hrs by propidium iodide dye based spectrofluorometric analysis relative to control; type: toxicity
# Method in brief: (§2)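 Primary cortical cultures from E16.5 mouse embryo brains, trypsinized, plated on poly-D-lysine, grown in Neurobasal with glutamine, glucose, 5% horse serum and B27; compounds added at 4 DIV. Propidium iodide 30 μM; baseline F1 read 1 h after PI; ex 530/em 645 nm. Fmax after digitonin permeabilization. % death = 100×(Fn−F1)/(Fmax−F1); mean of three independent experiments.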
# [3] = Cytotoxicity against mouse brain Primary embryonic cortical cell assessed as cell death at 30 uM incubated for 72 hrs by propidium iodide dye based spectrofluorometric analysis relative to control; type: toxicity; method in brief: as §2
# [4] = Cytotoxicity against mouse brain Primary embryonic cortical cell assessed as cell death at 2.5 uM incubated for 2 hrs by propidium iodide dye based spectrofluorometric analysis relative to control; type: toxicity; method in brief: as §2
# [5] = Cytotoxicity against mouse brain Primary embryonic cortical cell assessed as cell death at 30 uM incubated for 3 hrs by propidium iodide dye based spectrofluorometric analysis relative to control; type: toxicity; method in brief: as §2
# [6] = Cytotoxicity against mouse brain Primary embryonic cortical cell assessed as cell death at 5 uM incubated for 24 hrs by propidium iodide dye based spectrofluorometric analysis relative to control; type: toxicity; method in brief: as §2
# [7] = Cytotoxicity against mouse brain Primary embryonic cortical cell assessed as cell death at 5 uM incubated for 6 hrs by propidium iodide dye based spectrofluorometric analysis relative to control; type: toxicity; method in brief: as §2
# [8] = Cytotoxicity against mouse brain Primary embryonic cortical cell assessed as cell death at 10 uM incubated for 2 hrs by propidium iodide dye based spectrofluorometric analysis relative to control; type: toxicity; method in brief: as §2
# [9] = Cytotoxicity against mouse brain Primary embryonic cortical cell assessed as cell death at 2.5 uM incubated for 1 hr by propidium iodide dye based spectrofluorometric analysis relative to control; type: toxicity; method in brief: as §2
# [10] = Cytotoxicity against mouse brain Primary embryonic cortical cell assessed as cell death at 30 uM incubated for 5 hrs by propidium iodide dye based spectrofluorometric analysis relative to control; type: toxicity; method in brief: as §2
# [11] = Cytotoxicity against mouse brain Primary embryonic cortical cell assessed as cell death at 10 uM incubated for 48 hrs by propidium iodide dye based spectrofluorometric analysis relative to control; type: toxicity; method in brief: as §2
# [12] = target: Microtubule-associated protein tau (Homo sapiens, UniProt P10636); experiment: Inhibition of tau (unknown origin) aggregation expressed in Escherichia coli BL21 (DE3)
# Sequence of Microtubule-associated protein tau (P10636 whole entry): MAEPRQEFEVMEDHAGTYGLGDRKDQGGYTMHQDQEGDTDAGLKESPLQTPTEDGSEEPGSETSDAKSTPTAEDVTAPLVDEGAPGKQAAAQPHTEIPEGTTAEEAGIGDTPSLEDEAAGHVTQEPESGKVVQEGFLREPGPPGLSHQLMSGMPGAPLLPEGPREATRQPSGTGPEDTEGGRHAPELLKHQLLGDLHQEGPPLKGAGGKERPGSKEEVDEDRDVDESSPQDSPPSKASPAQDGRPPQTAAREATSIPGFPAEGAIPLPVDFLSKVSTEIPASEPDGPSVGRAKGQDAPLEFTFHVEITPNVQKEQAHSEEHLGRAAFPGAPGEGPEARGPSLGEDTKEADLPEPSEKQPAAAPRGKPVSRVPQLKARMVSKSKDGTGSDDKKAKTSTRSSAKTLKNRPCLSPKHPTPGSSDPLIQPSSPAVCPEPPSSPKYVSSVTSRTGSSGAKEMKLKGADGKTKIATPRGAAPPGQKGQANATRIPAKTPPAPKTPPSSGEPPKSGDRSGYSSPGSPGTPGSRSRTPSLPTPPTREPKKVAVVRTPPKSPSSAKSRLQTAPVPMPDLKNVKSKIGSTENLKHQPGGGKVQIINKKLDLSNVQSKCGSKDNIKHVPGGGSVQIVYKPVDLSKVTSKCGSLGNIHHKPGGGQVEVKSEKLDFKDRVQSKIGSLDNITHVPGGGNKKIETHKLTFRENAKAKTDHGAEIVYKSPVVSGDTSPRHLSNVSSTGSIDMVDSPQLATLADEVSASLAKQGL
# Method in brief: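 E. coli BL21(DE3) carrying pTARA (T7 RNA polymerase under PBAD) and pRKT42 (four-repeat tau) grown at 37 °C in M9 with 0.5% glucose, antibiotics and 250 μM ThS to OD600 0.6. […] ThS fluorescence ex 430/em 485 nm, normalized to tau-expressing cells (100%) and non-expressing cells (0%); OD600 checked for growth.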
# [13] = Cytotoxicity against mouse brain Primary embryonic cortical cell assessed as cell death at 30 uM incubated for 24 hrs by propidium iodide dye based spectrofluorometric analysis relative to control; type: toxicity; method in brief: as §2
# [14] = test system: SH-SY5Y; experiment: Neuroprotective activity against okadaic acid-induced cytotoxicity in human SH-SY5Y cells assessed as increase in cell viability at 50 uM incubated for 24 hrs by MTT assay; type: functional, cell-based; method in brief: as §1
# [15] = Cytotoxicity against mouse brain Primary embryonic cortical cell assessed as cell death at 10 uM incubated for 72 hrs by propidium iodide dye based spectrofluorometric analysis relative to control; type: toxicity; method in brief: as §2
# [16] = target: Acetylcholinesterase (Homo sapiens, UniProt P22303); experiment: Inhibition of human recombinant AChE using acetylthiocholine iodide as substrate preincubated for 20 mins followed by substrate addition by DTNB reagent based Ellman's method
# Sequence of Acetylcholinesterase (Homo sapiens, UniProt P22303) (P22303 whole entry): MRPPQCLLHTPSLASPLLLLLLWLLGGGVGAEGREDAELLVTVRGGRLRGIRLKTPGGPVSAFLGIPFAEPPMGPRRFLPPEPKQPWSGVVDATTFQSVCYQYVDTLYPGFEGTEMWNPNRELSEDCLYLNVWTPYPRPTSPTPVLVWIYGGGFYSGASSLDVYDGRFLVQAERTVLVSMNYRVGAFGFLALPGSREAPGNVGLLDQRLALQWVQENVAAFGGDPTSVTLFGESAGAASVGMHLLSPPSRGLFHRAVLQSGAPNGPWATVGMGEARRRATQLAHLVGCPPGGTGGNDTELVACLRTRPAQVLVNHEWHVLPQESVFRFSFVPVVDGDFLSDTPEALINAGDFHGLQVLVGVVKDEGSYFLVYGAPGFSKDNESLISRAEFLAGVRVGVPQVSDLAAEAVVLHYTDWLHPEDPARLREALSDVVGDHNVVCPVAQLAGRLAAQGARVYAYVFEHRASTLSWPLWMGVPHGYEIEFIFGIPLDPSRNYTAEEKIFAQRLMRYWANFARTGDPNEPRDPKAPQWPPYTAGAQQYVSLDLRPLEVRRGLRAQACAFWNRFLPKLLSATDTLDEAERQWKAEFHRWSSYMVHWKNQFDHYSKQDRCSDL
# [17] = Cytotoxicity against mouse brain Primary embryonic cortical cell assessed as cell death at 5 uM incubated for 3 hrs by propidium iodide dye based spectrofluorometric analysis relative to control; type: toxicity; method in brief: as §2
# [18] = Cytotoxicity against mouse brain Primary embryonic cortical cell assessed as cell death at 30 uM incubated for 4 hrs by propidium iodide dye based spectrofluorometric analysis relative to control; type: toxicity; method in brief: as §2
# [19] = Cytotoxicity against mouse brain Primary embryonic cortical cell assessed as cell death at 2.5 uM incubated for 4 hrs by propidium iodide dye based spectrofluorometric analysis relative to control; type: toxicity; method in brief: as §2
# [20] = target: Acetylcholinesterase (Electrophorus electricus, UniProt O42275); experiment: Inhibition of electric eel AChE using acetylthiocholine iodide as substrate preincubated for 20 mins followed by substrate addition by DTNB reagent based Ellman's method
# Sequence of Acetylcholinesterase (Electrophorus electricus, UniProt O42275) (O42275 whole entry): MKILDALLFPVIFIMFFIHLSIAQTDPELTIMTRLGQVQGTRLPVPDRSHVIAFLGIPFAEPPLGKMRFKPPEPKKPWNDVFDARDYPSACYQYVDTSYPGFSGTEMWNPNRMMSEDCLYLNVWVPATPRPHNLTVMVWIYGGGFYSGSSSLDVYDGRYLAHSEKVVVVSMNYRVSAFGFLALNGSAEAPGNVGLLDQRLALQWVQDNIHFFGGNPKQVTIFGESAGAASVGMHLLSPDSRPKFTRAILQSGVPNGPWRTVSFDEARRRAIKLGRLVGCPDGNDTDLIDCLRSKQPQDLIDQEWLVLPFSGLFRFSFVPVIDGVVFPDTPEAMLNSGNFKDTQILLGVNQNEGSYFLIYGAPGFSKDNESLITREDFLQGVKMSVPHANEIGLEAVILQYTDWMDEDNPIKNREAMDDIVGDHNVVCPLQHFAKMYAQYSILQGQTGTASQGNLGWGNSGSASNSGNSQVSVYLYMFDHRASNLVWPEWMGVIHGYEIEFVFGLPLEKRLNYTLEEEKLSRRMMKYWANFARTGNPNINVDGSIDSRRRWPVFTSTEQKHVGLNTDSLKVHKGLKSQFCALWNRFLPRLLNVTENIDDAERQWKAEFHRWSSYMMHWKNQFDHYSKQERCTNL
# [21] = Cytotoxicity against mouse brain Primary embryonic cortical cell assessed as cell death at 10 uM incubated for 24 hrs by propidium iodide dye based spectrofluorometric analysis relative to control; type: toxicity; method in brief: as §2
# [22] = Cytotoxicity against mouse brain Primary embryonic cortical cell assessed as cell death at 5 uM incubated for 72 hrs by propidium iodide dye based spectrofluorometric analysis relative to control; type: toxicity; method in brief: as §2
# [23] = Cytotoxicity against mouse brain Primary embryonic cortical cell assessed as cell death at 2.5 uM incubated for 6 hrs by propidium iodide dye based spectrofluorometric analysis relative to control; type: toxicity; method in brief: as §2
# [24] = Cytotoxicity against mouse brain Primary embryonic cortical cell assessed as cell death at 10 uM incubated for 3 hrs by propidium iodide dye based spectrofluorometric analysis relative to control; type: toxicity; method in brief: as §2
# [25] = Cytotoxicity against mouse brain Primary embryonic cortical cell assessed as cell death at 10 uM incubated for 4 hrs by propidium iodide dye based spectrofluorometric analysis relative to control; type: toxicity; method in brief: as §2
# [26] = target: Cholinesterase (Homo sapiens, UniProt P06276); experiment: Inhibition of human recombinant BChE using acetylthiocholine iodide as substrate at 10 uM preincubated for 20 mins followed by substrate addition by DTNB reagent based Ellman's method relative to control
# Sequence of Cholinesterase (P06276 whole entry): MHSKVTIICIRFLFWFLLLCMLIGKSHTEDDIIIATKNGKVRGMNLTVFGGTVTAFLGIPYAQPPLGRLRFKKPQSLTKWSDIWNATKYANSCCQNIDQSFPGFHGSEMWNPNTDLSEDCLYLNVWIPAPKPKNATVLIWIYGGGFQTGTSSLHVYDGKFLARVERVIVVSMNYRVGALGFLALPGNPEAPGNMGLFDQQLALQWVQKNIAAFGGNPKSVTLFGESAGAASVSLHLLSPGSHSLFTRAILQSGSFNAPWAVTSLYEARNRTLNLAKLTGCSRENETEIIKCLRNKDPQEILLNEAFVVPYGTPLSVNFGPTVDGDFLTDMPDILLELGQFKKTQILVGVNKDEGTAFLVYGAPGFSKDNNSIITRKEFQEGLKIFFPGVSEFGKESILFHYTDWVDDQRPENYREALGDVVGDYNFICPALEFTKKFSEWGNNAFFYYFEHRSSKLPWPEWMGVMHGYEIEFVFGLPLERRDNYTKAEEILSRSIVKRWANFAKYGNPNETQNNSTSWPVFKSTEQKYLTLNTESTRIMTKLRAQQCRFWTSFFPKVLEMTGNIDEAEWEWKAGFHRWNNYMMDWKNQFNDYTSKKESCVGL
# Method in brief: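 Human BChE activity was read by the Ellman spectrophotometric method. Results are % inhibition at a single 10 μM inhibitor concentration. Values are means of three independent experiments.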
# [27] = Cytotoxicity against mouse brain Primary embryonic cortical cell assessed as cell death at 2.5 uM incubated for 48 hrs by propidium iodide dye based spectrofluorometric analysis relative to control; type: toxicity; method in brief: as §2
# [28] = Cytotoxicity against mouse brain Primary embryonic cortical cell assessed as cell death at 30 uM incubated for 1 hr by propidium iodide dye based spectrofluorometric analysis relative to control; type: toxicity; method in brief: as §2
# [29] = Cytotoxicity against mouse brain Primary embryonic cortical cell assessed as cell death at 30 uM incubated for 48 hrs by propidium iodide dye based spectrofluorometric analysis relative to control; type: toxicity; method in brief: as §2
# [30] = Cytotoxicity against mouse brain Primary embryonic cortical cell assessed as cell death at 30 uM incubated for 6 hrs by propidium iodide dye based spectrofluorometric analysis relative to control; type: toxicity; method in brief: as §2
# [31] = Cytotoxicity against mouse brain Primary embryonic cortical cell assessed as cell death at 2.5 uM incubated for 72 hrs by propidium iodide dye based spectrofluorometric analysis relative to control; type: toxicity; method in brief: as §2
# [32] = Cytotoxicity against mouse brain Primary embryonic cortical cell assessed as cell death at 5 uM incubated for 48 hrs by propidium iodide dye based spectrofluorometric analysis relative to control; type: toxicity; method in brief: as §2
compound,measurement,setting,value
COc1ccc2sc3c(C)ccc(NCCC4CCN(C)CC4)c3c(=O)c2c1,Activity,[1],Active
same,Activity,[2],46.5%
same,Activity,[3],89.4%
same,Activity,[4],3.8%
same,Activity,[5],54.7%
same,Activity,[6],91.3%
same,Activity,[7],41.4%
same,Activity,[8],43.5%
same,Activity,[9],2.9%
same,Activity,[10],60.4%
same,Activity,[11],84.1%
same,IC50,[12],1.8 µM
same,Activity,[13],86.1%
same,Activity,[14],inactive
same,Activity,[15],92.4%
same,IC50,[16],16.1 µM
same,Activity,[17],15.8%
same,Activity,[18],56.1%
same,Activity,[19],17.4%
same,IC50,[20],4.4 µM
same,Activity,[21],88.5%
same,Activity,[22],85.7%
same,Activity,[23],29.9%
same,Activity,[24],48.9%
same,Activity,[25],52.6%
same,inhibition,[26],16%
same,Activity,[27],81.5%
same,Activity,[28],28.5%
same,Activity,[29],88.1%
same,Activity,[30],61.9%
same,Activity,[31],77.8%
same,Activity,[32],85.6%
